Structures are written as SMILES.

Results on 5 compounds are retold here after ChEMBL document CHEMBL1122917, “Vinblastin-23-oyl amino acid derivatives: chemistry, physicochemical data, toxicity, and antitumor activities against P388 and L1210 leukemias” (J Med Chem, 1985).

Assay [1] relates to Mus musculus. Nature of the assay: Percent increase in life span of DBA2 mice after inoculation with L1210 leukemia intravenously at a dose of 55 mg/kg per day. Type of assay: functional. Conditions: route intravenous. The method, boiled down: (§1)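 Female DBA2 mice inoculated iv on day 0 with 10^4 L1210 cells; drugs given iv as sulfate salts in physiological saline, mostly once on day 1. %ILS from all deaths and survivors as (T/C × 100) − 100; survivors scored on days 30 and 60.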

For assay [2], the system named is Mus musculus. Nature of the assay: Percent increase in life span of DBA2 mice after inoculation with L1210 leukemia intravenously at a dose of 60 mg/kg per day. Conditions: route intravenous. The format is functional. The method, boiled down:
as §1

Assay [3] deals with Mus musculus. Nature of the assay: Percent increase in life span at dose 55 mg/kg/day in 7 mice implanted with P388 leukemia cell line for 1,8,15 schedule day. The format is functional.
In assay [4] the test system is Mus musculus. Nature of the assay: Number of survivors on 60th day at dose 55 mg/kg/day in 10 mice implanted with P388 leukemia cell line for 1st scheduled day; 6/10. Type of assay: functional.
Assay [5] relates to Mus musculus. Nature of the assay: Percent increase in life span at dose 70 mg/kg/day in 10 mice implanted with P388 leukemia cell line. The format is functional. Summed up: (§2)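 Female DBA2 mice inoculated iv on day 0 with 10^4 P388 cells; single iv treatment on day 1 with drug as sulfate salt in physiological saline. Survival followed; %ILS from all deaths and survivors as (T/C × 100) − 100, maximal MST 30 days; survivors counted on days 30 and 60. Most experiments confirmed three times.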

In assay [6] the test system is Mus musculus. Nature of the assay: Number of survivors of DBA2 mice on 30th day after inoculation with L1210 leukemia cell line intravenously at a dose of 45 mg/kg/day; 0/10. Type of assay: functional. Conditions: route intravenous.
Assay [7] concerns Mus musculus. Nature of the assay: Number of survivors on 60th day at dose 50 mg/kg/day in 10 mice implanted with P388 leukemia cell line; 5/10. The format is functional.
The subject of assay [8] is Mus musculus. Nature of the assay: Percent increase in life span at dose 60 mg/kg/day in 10 mice implanted with P388 leukemia cell line for 1st schedule day. The format is functional.
Assay [9] deals with Mus musculus. Nature of the assay: Percent increase in life span at dose 65 mg/kg/day in 10 mice implanted with P388 leukemia cell line. The format is functional. Summed up:
as §2

For assay [10], the system named is Mus musculus. Nature of the assay: Number of survivors on 60th day at dose 40 mg/kg/day in 10 mice implanted with P388 leukemia cell line; 4/10. Type of assay: functional.
The subject of assay [11] is Mus musculus. Nature of the assay: Number of survivors on 60th day at dose 65 mg/kg/day in 10 mice implanted with P388 leukemia cell line for 1st scheduled day; 1/10. The format is functional.
Assay [12] relates to Mus musculus. Nature of the assay: Number of survivors on 60th day at dose 70 mg/kg/day in 10 mice implanted with P388 leukemia cell line; 0/11. Type of assay: functional.
In assay [13] the test system is Mus musculus. Nature of the assay: Number of survivors of DBA2 mice on 60th day after inoculation with L1210 leukemia cell line intravenously at a dose of 60 mg/kg/day; 0/10. Conditions: route intravenous. The format is functional.
Assay [14] relates to Mus musculus. Nature of the assay: Number of survivors on 30th day at dose 60 mg/kg/day in 10 mice implanted with P388 leukemia cell line for 1st scheduled day; 8/10. The format is functional.
The subject of assay [15] is Mus musculus. Nature of the assay: Number of survivors on 30th day at dose 60 mg/kg/day in 10 mice implanted with P388 leukemia cell line; 8/10. The format is functional.
For assay [16], the system named is Mus musculus. Nature of the assay: Number of survivors on 60th day at dose 6 mg/kg/day in 7 mice implanted with P388 leukemia cell line for 1,8.15 scheduled days from Exp-1; 0/10. Type of assay: functional.
Assay [17] deals with Mus musculus. Nature of the assay: Percent increase in life span at dose 10 mg/kg/day in 7 mice implanted with P388 leukemia cell line for 1,8,15 schedule days. Type of assay: functional.
The test system of assay [18] is Mus musculus. Nature of the assay: Number of survivors on 30th day at dose 7 mg/kg/day in 10 mice implanted with P388 leukemia cell line; 2/10. The format is functional.
Assay [19] deals with Mus musculus. Nature of the assay: Number of survivors on 60th day at dose 7 mg/kg/day in 9 mice implanted with P388 leukemia cell line; 0/9. The format is functional.
Assay [20] has as its system Mus musculus. Nature of the assay: Percent increase in life span at dose 4 mg/kg/day in 7 mice implanted with P388 leukemia cell line for 1,8,15 scheduled day from Exp-1. The format is functional.
The subject of assay [21] is Mus musculus. Nature of the assay: Number of survivors on 30th day at dose 3 mg/kg/day in 10 mice implanted with P388 leukemia cell line; 0 /10. The format is functional.
Assay [22] has as its system Mus musculus. Nature of the assay: Number of survivors on 30th day at dose 4 mg/kg/day in 10 mice implanted with P388 leukemia cell line; 0 /10. The format is functional.
Assay [23] relates to Mus musculus. Nature of the assay: Number of survivors on 60th day at dose 7 mg/kg/day in 9 mice implanted with P388 leukemia cell line;0/9. The format is functional.
Assay [24] has as its system Mus musculus. Nature of the assay: Number of survivors on 30th day at dose 7 mg/kg/day in 9 mice implanted with P388 leukemia cell line; 1 /9. The format is functional.
In assay [25] the test system is Mus musculus. Nature of the assay: Number of survivors of DBA2 mice on 60th day after inoculation with L1210 leukemia cell line intraperitoneally at a dose of 2 mg/kg/day; 0/11. The format is functional. Conditions: route intraperitoneal.
For assay [26], the system named is Mus musculus. Nature of the assay: Number of survivors of DBA2 mice on 30th day after inoculation with L1210 leukemia cell line intravenously at a dose of 2 mg/kg/day; 0/10. Type of assay: functional. Conditions: route intravenous.
Assay [27] has as its system Mus musculus. Nature of the assay: Number of survivors of DBA2 mice on 30th day after inoculation with L1210 leukemia cell line intravenously at a dose of 1 mg/kg/day; 0/10. Conditions: route intravenous. Type of assay: functional.
Assay [28] relates to Mus musculus. Nature of the assay: Number of survivors of DBA2 mice on 30th day after inoculation with L1210 leukemia cell line intravenously at a dose of 3.5 mg/kg/day; 0/10. Type of assay: functional. Conditions: route intravenous.
The test system of assay [29] is Mus musculus. Nature of the assay: Number of survivors of DBA2 mice on 60th day after inoculation with L1210 leukemia cell line intravenously at a dose of 2 mg/kg/day; 0/10. The format is functional. Conditions: route intravenous.
For assay [30], the system named is Mus musculus. Nature of the assay: Number of survivors on 60th day at dose 2 mg/kg/day in 7 mice implanted with P388 leukemia cell line for 1,8,15 scheduled days; 0/11. Type of assay: functional.
For assay [31], the system named is Mus musculus. Nature of the assay: Number of survivors on 60th day at dose 3 mg/kg/day in 10 mice implanted with P388 leukemia cell line; 0/9. The format is functional.
The test system of assay [32] is Mus musculus. Nature of the assay: Number of survivors of DBA2 mice on 60th day after inoculation with L1210 leukemia cell line intraperitoneally at a dose of 0.30 mg/kg/day; 0/10. Type of assay: functional. Conditions: route intraperitoneal.
Assay [33] relates to Mus musculus. Nature of the assay: Percent increase in life span at dose 2.5 mg/kg/day in 10 mice implanted with P388 leukemia cell line. Type of assay: functional.
In assay [34] the test system is Mus musculus. Nature of the assay: Percent increase in life span at dose 2.5 mg/kg/day in 7 mice implanted with P388 leukemia cell line for 1,8,15 scheduled days from Exp-1. The format is functional.
Assay [35] deals with Mus musculus. Nature of the assay: Percent increase in life span at dose 2.5 mg/kg/day in 7 mice implanted with P388 leukemia cell line for 1,8,15 scheduled days from Exp-2. Type of assay: functional.
In assay [36] the test system is Mus musculus. Nature of the assay: Number of survivors on 30th day at dose 3 mg/kg/day in 10 mice implanted with P388 leukemia cell line; 0/10. The format is functional.
Assay [37] deals with Mus musculus. Nature of the assay: Number of survivors on 30th day at dose 2.5 mg/kg/day in 10 mice implanted with P388 leukemia cell line; 0/10. Type of assay: functional.
Assay [38] concerns Mus musculus. Nature of the assay: Number of survivors on 30th day at dose 7 mg/kg/day in 10 mice implanted with P388 leukemia cell line; 0/10. Type of assay: functional.
The subject of assay [39] is Mus musculus. Nature of the assay: Percent increase in life span of BDF1 mice after inoculation with P388 leukemia intraperitoneally at a dose of 2.5 mg/kg per day. Conditions: P388, ip.

On to `CCOC(=O)[C@H](Cc1c[nH]c2ccccc12)NC(=O)[C@@]1(O)[C@H](O)[C@]2(CC)C=CCN3CC[C@@]4(c5cc([C@@]6(C(=O)OC)C[C@H]7C[N@](CCc8c6[nH]c6ccccc86)C[C@](O)(CC)C7)c(OC)cc5N(C)[C@@]14C)[C@@H]32`, for which the ILS (usually how much longer treated animals lived than controls) at 55 mg/kg/day in the assay on Mus musculus [1] is 55.3%; in the assay on Mus musculus [3], 53%. The ILS at 60 mg/kg/day with Mus musculus [2] was 58%; in the assay on Mus musculus [8], above 224%. Moreover, the Survivors in the assay on Mus musculus [4] amounted to 6; with Mus musculus [6], 0; with Mus musculus [7] it was 5; in the assay with Mus musculus [10], 4; in the assay with Mus musculus [11] it was 1; in the assay with Mus musculus [12] it was 0. Further, the Survivors in the assay on Mus musculus [13] was 0; in the assay on Mus musculus [14], 8; in the assay with Mus musculus [15], 8. Also, in the assay on Mus musculus [5], the increase in life span (ILS) at 70 mg/kg/day is 160%. The compound further displayed an ILS at 65 mg/kg/day in the assay with Mus musculus [9] above 173%.
On to `CCOC(=O)[C@@H](NC(=O)[C@@]1(O)[C@H](O)[C@]2(CC)C=CCN3CC[C@@]4(c5cc([C@@]6(C(=O)OC)C[C@H]7C[N@](CCc8c6[nH]c6ccccc86)C[C@](O)(CC)C7)c(OC)cc5N(C)[C@@]14C)[C@@H]32)[C@@H](C)CC`, for which the Survivors in the assay on Mus musculus [16] was 0; with Mus musculus [18] it was 2; in the assay on Mus musculus [19] it was 0. In the assay on Mus musculus [17], this compound gave an increase in lifespan (ILS) at 10 mg/kg/day of 41%.
`CC[C@]1(O)C[C@@H]2CN(CCc3c([nH]c4ccccc34)[C@@](C(=O)OC)(c3cc4c(cc3OC)N(C)[C@H]3[C@@](O)(C(=O)OC)[C@H](OC(C)=O)[C@]5(CC)C=CCN6CC[C@]43[C@@H]65)C2)C1` [VINBLASTINE]: the increase in lifespan (ILS) at 4 mg/kg/day with Mus musculus [20] came to 58%. The Survivors worked out at 0 in the assay with Mus musculus [21], 0 with Mus musculus [22], 0 in the assay with Mus musculus [23] and 1 in the assay on Mus musculus [24].
For `CC[C@]1(O)C[C@H]2CN(CCc3c([nH]c4ccccc34)[C@@](C(=O)OC)(c3cc4c(cc3OC)N(C=O)[C@H]3[C@@](O)(C(=O)OC)[C@H](OC(C)=O)[C@]5(CC)C=CCN6CC[C@]43[C@@H]65)C2)C1` [VINCRISTINE], the Survivors in the assay on Mus musculus [25], in the assay with Mus musculus [26], in the assay on Mus musculus [27], in the assay with Mus musculus [28] and with Mus musculus [29] was 0 each time.
With `CC[C@]1(O)C[C@@H]2CN(CCc3c([nH]c4ccccc34)[C@@](C(=O)OC)(c3cc4c(cc3OC)N(C)[C@H]3[C@@](O)(C(N)=O)[C@H](O)[C@]5(CC)C=CCN6CC[C@]43[C@@H]65)C2)C1` [VINDESINE], the Survivors with Mus musculus [30], in the assay with Mus musculus [31], with Mus musculus [32], in the assay on Mus musculus [36], in the assay with Mus musculus [37] and with Mus musculus [38] was 0 throughout. The ILS at 2.5 mg/kg/day with Mus musculus [33] is 19%; in the assay on Mus musculus [34], 31%; in the assay on Mus musculus [35], 13%; in the assay on Mus musculus [39], 150%.
